Published values of several laboratories.
Antigen peptide transporter 1/Antigen peptide transporter 2: Antigen peptide transporter 1/Antigen peptide transporter 2 (Homo sapiens, UniProt Q03518+Q03519)
CP: CP (Tobacco mosaic virus, UniProt P69687)
Cnr1: Cannabinoid receptor 1 (Cnr1, Rattus norvegicus, UniProt P20272)

CC(C)C[C@H](NC(=O)[C@H](CCC(=O)O)NC(=O)[C@@H](NC(=O)[C@H](CO)NC(=O)[C@H](CCCCN)NC(=O)[C@H](CCC(N)=O)NC(=O)[C@H](Cc1ccc(O)cc1)NC(=O)[C@H](CCCNC(=N)N)NC(=O)[C@H](CCCNC(=N)N)NC(=O)[C@H](C)N)[C@@H](C)O)C(=O)N[C@@H](C)C(=O)O — IC50 (Antigen peptide transporter 1/Antigen peptide transporter 2; ligand displacement): 2600 nM
COc1c(-c2ccccc2)oc2c(ccc3occc32)c1=O — IC50 (Cyclin-dependent kinase 7, with cyclin H (CDK7, Homo sapiens, UniProt P50613); enzyme activity, inhibitor, ADP detection): > 100000 nM
NC(=O)c1ncn([C@@H]2O[C@H](CO)[C@@H](O)[C@H]2O)n1 — Kd (CP; binding, MST): 120000 nM
C/C(N)=N\C(=N/S(=O)(=O)c1ccc(C(F)(F)F)cc1)N1C[C@H](c2ccccc2)C(c2ccc(Cl)cc2)=N1 — Ki (Cnr1; ligand displacement, radioligand; cell membranes): 8 nM
CNCC(=O)N[C@@H](CO)C(=O)N[C@H]1[C@H](O)[C@@H](O)[C@H](n2ccc(N)nc2=O)O[C@@H]1C(N)=O — Kd (CP; binding, MST): 9200 nM
C[C@H](N)C(=O)N[C@@H](CCCNC(=N)N)C(=O)N[C@@H](C)C(=O)N[C@@H](C)C(=O)N[C@@H](C)C(=O)N[C@@H](C)C(=O)N[C@@H](C)C(=O)N[C@@H](C)C(=O)N[C@@H](CCCCN)C(=O)O — IC50 (Antigen peptide transporter 1/Antigen peptide transporter 2; ligand displacement): 7000 nM
O=C(/C=C/c1cccc(S(=O)(=O)Nc2ccccc2)c1)NO — Kd (Protein deacetylase HDAC6 (HDAC6, Homo sapiens, UniProt Q9UBN7); cell-free assay): 520 nM
COc1ccc2cccc(C(CO)CNC(=O)CF)c2c1 (stereo not shown) — EC50 (Melatonin receptor type 1B (MTNR1B, Homo sapiens, UniProt P49286); β-arrestin recruitment, agonist): 2.69 nM
CCCCCn1c2ccccc2c2cc(CN3CCCCC3)ccc21 — Ki (Cnr1; ligand displacement, radioligand; cell membranes): ~100 nM
CC[C@H](C)[C@H](NC(=O)[C@H](CCCNC(=N)N)NC(=O)[C@H](C)N)C(=O)N[C@@H](CC(=O)O)C(=O)N[C@@H](CCCCN)C(=O)N1CCC[C@H]1C(=O)N[C@H](C(=O)N[C@@H](CC(C)C)C(=O)N[C@@H](C)C(=O)O)[C@@H](C)CC — IC50 (Antigen peptide transporter 1/Antigen peptide transporter 2; ligand displacement): 500 nM
CC[C@H](C)[C@H](NC(=O)[C@H](CC(C)C)NC(=O)[C@@H](N)CO)C(=O)NCC(=O)N[C@@H](CCCCN)C(=O)N[C@H](C(N)=O)C(C)C — EC50 (Proteinase-activated receptor 2 (F2RL1, Homo sapiens, UniProt P55085); calcium signal, agonist): 28200 nM
C[C@H](NC(=O)[C@H](CCC(=O)O)NC(=O)[C@@H](NC(=O)[C@H](CO)NC(=O)[C@H](CCCCN)NC(=O)[C@H](CCC(N)=O)NC(=O)[C@H](Cc1ccc(O)cc1)NC(=O)[C@H](CCCNC(=N)N)NC(=O)[C@@H](N)CCCNC(=N)N)[C@@H](C)O)C(=O)O — IC50 (Antigen peptide transporter 1/Antigen peptide transporter 2; ligand displacement): 700 nM
CCCCCn1c2ccccc2c2cc(C(=O)NCC3CCN(CC(=O)NC(C)(C)C)CC3)ccc21 — Ki (Cnr1; ligand displacement, radioligand): > 5000 nM
